Screening data deposited in PubChem by several laboratories.
Shown are actives, neighbours in structure and some others; about 4.2% of the full set was active somewhere.
KCNQ1 block – human KCNQ1 channel inhibition. P51787. CHO-K1 KCNQ1, FluxOR thallium flux fluorescence; active compounds read high. B-score at 10 µM. 310,000 compounds, 1.3% hits;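 active = compounds whose thallium flux B-score, printed positive for inhibition, exceeds three library SD while starting fluorescence stays within three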;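 also: channel opened by potassium depolarization with thallium stimulus after 20 min compound exposure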
KCC2 mod – modulates chloride dependent transport by human KCC2; Q9H2X9; 190,000 compounds, 2.2% hits; B-score of Tl+ flux slope (higher = more flux/activation; lower = inhibition) at 10 µM; KCC2 cells, thallium flux FluoZin-2 fluorescence;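 active = thallium flux slope and its plate-corrected score both differing from the plate sample mean at a set confidence after two filtering rounds, in either direction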;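 also: slope of fluorescence scaled to starting intensity during 10 to 20 s after thallium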
hERG protect – shields human hERG channel from block by proarrhythmic agents | Q12809 | CHO-hERG, FluxOR thallium flux, dofetilide IC70 present | activation (rescue from dofetilide block), less the hit threshold, % at 10 µM | 310,000 compounds, 0.51% hits;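 active = activation above the mean of controls blocked by dofetilide plus 5 SD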;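 also: thallium influx through hERG after potassium depolarization seen as dye fluorescence rise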
Target sequence (Q12809 whole entry, looked up): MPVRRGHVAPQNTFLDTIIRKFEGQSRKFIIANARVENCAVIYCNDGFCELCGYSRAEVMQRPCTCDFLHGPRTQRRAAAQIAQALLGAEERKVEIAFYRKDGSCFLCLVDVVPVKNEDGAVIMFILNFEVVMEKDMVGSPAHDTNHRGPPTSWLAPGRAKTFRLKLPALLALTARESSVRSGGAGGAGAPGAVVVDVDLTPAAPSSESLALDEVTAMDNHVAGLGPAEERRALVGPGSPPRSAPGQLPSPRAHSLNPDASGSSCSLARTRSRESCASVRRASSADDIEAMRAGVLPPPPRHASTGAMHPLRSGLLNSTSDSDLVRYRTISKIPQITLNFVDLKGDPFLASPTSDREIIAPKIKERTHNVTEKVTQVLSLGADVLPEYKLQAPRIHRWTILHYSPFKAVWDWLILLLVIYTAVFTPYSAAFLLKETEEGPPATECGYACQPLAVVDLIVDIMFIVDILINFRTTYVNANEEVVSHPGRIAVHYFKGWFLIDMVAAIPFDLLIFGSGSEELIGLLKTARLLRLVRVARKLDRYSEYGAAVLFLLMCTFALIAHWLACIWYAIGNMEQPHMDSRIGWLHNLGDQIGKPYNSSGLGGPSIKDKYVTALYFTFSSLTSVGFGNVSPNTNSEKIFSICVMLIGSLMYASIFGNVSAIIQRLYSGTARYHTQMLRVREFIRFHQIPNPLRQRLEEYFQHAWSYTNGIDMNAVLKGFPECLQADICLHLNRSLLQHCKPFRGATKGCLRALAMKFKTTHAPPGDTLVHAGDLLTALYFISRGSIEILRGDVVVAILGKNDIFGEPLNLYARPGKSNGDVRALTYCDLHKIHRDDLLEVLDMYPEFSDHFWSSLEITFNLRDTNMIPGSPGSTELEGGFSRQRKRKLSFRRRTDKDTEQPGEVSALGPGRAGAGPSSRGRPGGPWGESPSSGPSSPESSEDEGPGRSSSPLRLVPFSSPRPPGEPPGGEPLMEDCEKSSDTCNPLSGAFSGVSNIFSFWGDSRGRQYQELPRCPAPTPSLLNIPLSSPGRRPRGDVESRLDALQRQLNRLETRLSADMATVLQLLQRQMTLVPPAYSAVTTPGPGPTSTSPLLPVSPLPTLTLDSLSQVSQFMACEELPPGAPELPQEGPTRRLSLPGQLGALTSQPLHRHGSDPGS
KCNQ1 pot – human KCNQ1 channel potentiation or activation | CHO-K1 KCNQ1, thallium flux FluxOR fluorescence; active compounds read high | B-score at 10 µM | P51787 | AID 2648 | 310,000 compounds, 0.35% hits;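 active = fluorescence ratio B-score, a plate-corrected score, at least three library SD, with initial intensity B-score within 5 SD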
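assay system = KCNQ1-transfected CHO-K1 cells | medium = assay buffer with matched DMSO | probe or stimulus = depolarizing K+/Tl+ stimulus, K2SO4 and Tl2SO4 each 12.5 mM in 5x stock | dosing = single dose | incubation = dye 90 min, compound 20 min, room temperature | detection = kinetic FluxOR fluorescence, 10 s baseline plus 110 s post-stimulus | evaluation = ratio B score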
AI-2 QS mod – modulators of Vibrio harveyi AI-2 quorum sensing system; Vibrio harveyi JMH597 AI-2 luminescence/OD600 ratio, 9 h; active compounds read low; strain lacks LuxN and CqsS sensors; 0 = neutral-control median; activity change, % at 7.5 µM; 300,000 compounds, 0.4% hits; AID 2094; in the data active = activity change below about -75%, passing the limit was not always enough; inconclusive = no clear call, values can overlap the other calls;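 also: luminescence divided by OD600 gain over 9 h not by final OD600 alone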
SUMO Mot1 rescue – blocks SUMOylation pathway, rescuing yeast Mot1-301 growth; S. cerevisiae Mot1-301 growth rescue, ATP luminescence, 38.5C; percent above DMSO median, 100 means doubled; growth rescue, % at 18.8 µM; 320,000 compounds, 1% hits; AID 2716;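 active = every valid replicate shows activation above 250% relative to neutral control wells; inactive = the rest, any valid replicate at or below 250%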;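 also: OY570 slx delta 5 strain wells were the positive control but not used for scaling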
KCC2 sec1 – KCC2 (human) modulation, secondary assay; normalised thallium flux (F/F0 slope) at 10 µM; HEK293-KCC2, thallium flux, FluoZin2 fluorescence; active compounds read high; 3,700 compounds, 15% hits; shares compounds with KCC2 mod;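 active = thallium flux slope above the same plate's solvent-only control mean plus 3 SD; inconclusive = the two replicate wells disagree; inactive = no significant difference from solvent-only control wells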
KCC2 bumet counter – thallium flux despite bumetanide block in KCC2 cells, secondary assay 3; 3,700 compounds, 49% hits; AID 1714; normalized thallium flux at 10 µM; HEK293-KCC2 + bumetanide/ouabain, thallium flux FluoZin2; active compounds read high; shares compounds with KCC2 mod;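 active = thallium entry rate above the same plate's blocked-transporter control wells by more than 3 SD; inconclusive = the two repeat wells disagree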;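 also: raw slope of fluorescence over initial fluorescence between 10 and 20 s after thallium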
KCC2 sec2 – confirmation of human KCC2 transport modulators | normalized thallium flux at 10 µM | HEK293-KCC2, thallium flux FluoZin2 fluorescence; actives lie on both sides; F/F0 rise rate, 10–20 s post-thallium | shares compounds with KCC2 mod | 3,700 compounds, 23% hits;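 active = thallium flux slope more than 3 SD above or below the plate's solvent-only control mean, mostly below; inconclusive = the two repeat wells disagreed; inactive = no significant shift from solvent-only controls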;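 also: raw slope with 0.1% DMSO as baseline and bumetanide as block control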
HEK counter1 – acts in parental HEK cells, KCC2 counter-screen | shares compounds with KCC2 mod | HEK293 parental cells, thallium flux FluoZin2, ouabain; baseline-ratio fluorescence slope, 10–20 s after thallium | thallium flux rate (normalised fluorescence) at 10 µM | AID 1716 | 3,700 compounds, 46% hits;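 active = thallium flux rate significantly above the same plate's solvent-only control wells, beyond their mean plus 3 SD; inconclusive = the two replicate wells gave conflicting results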
KCC2 ouabain – confirmation of human KCC2 modulators with ouabain; shares compounds with KCC2 mod; HEK293-KCC2, thallium flux FluoZin2 fluorescence; bidirectional: low = inhibitor, high = activator; raw Tl+ flux slope (below DMSO = inhibition, above = activation) at 10 µM; 3,700 compounds, 48% hits; AID 1717;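 active = thallium flux slope beyond 3 SD from same-plate DMSO control mean in most replicates, usually higher, sometimes lower; inconclusive = repeat tests gave conflicting results; inactive = no significant difference from controls in most replicates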;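 also: slope of initial-normalized fluorescence between seconds 10 and 20 after thallium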
HEK counter2 – acts in parental HEK cells, second KCC2 counter-screen | shares compounds with KCC2 mod | HEK293 parental, thallium flux FluoZin-2 fluorescence slope | thallium flux slope at 10 µM | 3,700 compounds, 33% hits;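 active = thallium flux slope above the same plate's solvent-control mean plus 3 SD in both duplicate wells; inconclusive = duplicate wells that disagreed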;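 also: run without ouabain in cells lacking the KCC2 cotransporter; slope of fluorescence scaled to its starting value between 10 and 20 s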
An asterisk follows results filed as active; i = inactive; u = inconclusive; x = no result given; ! = not confirmed by another sample.

SMILES	KCNQ1 block	KCC2 mod	hERG protect	KCNQ1 pot	AI-2 QS mod	SUMO Mot1 rescue	KCC2 sec1	KCC2 bumet counter	KCC2 sec2	HEK counter1	KCC2 ouabain	HEK counter2
CCOC(=O)c1ccc2c(c1)n(CCO)c(C)[n+]2CC	i	x	-8	i	12	38	x	x	x	x	x	x
O=C1c2ccccc2C(Nc2ccc(S(=O)(=O)N3CCCCC3)cc2)N1Cc1ccco1 (configuration not stated)	i	-5.1*	-15	i	19	-2	0.0068	0.0043	u	0.0062*	0.014*	0.0098
COc1ccc2c(C)cc(SC3CCOC3=O)nc2c1 (configuration not stated)	i	-0.13	-11	i	4	2	x	x	x	x	x	x
CCOc1ccc(NC2c3ccccc3C(=O)N2Cc2ccco2)cc1 (configuration not stated)	i	-4.2*	-14	i	9	0	0.0071	0.0055	0.028	0.0051*	0.016*	0.0086
CCOc1ccc2nc(NC(=O)c3ccccn3)sc2c1	i	6.4*	-7	i	15	-21	u	0.028*	0.028	0.013*	0.03*	u
COc1ccc(CN(C(=O)c2ccc(-c3ccccc3)[nH]2)C(C(=O)NCC2CCCO2)c2ccc(C)o2)cc1 (configuration not stated)	i	x	-17	i	29	x	0.006	0.0052	0.025*	0.0075	u	0.0099
CN(C(=O)COC(=O)CCC(=O)c1ccc(F)cc1)C1CCCCC1	x	x	x	x	x	18	x	x	x	x	x	x
O=C(NC(=S)N1CCN(C/C=C/c2ccccc2)CC1)c1ccc(Cl)nc1	i	68*	3	i	-5	7	0.0077	0.08*	0.063*	0.056*	0.067*	0.054*
O=C(c1cccc(S(=O)(=O)N2CCOCC2)c1)N(CCO)Cc1ccccc1	i	1.1	-10	i	0	9	x	x	x	x	x	x
C=CCOc1c(Br)cc(/C=N/Nc2ccc(C(=O)O)cc2)cc1OCC	i	-5.7*	-12	i	-49	-13	0.0059	0.0058*	0.028	0.0079	0.017	0.01
COc1ccc(C(=O)N/N=C(\C)CC(=O)Nc2cccc(C(F)(F)F)c2)cc1	i	0.55	-11	i	11	-13	x	x	x	x	x	x
N#Cc1c2n(c3c(=S)nc[nH]c13)CCCCC2	i	5.2*	-9	i	30	5	0.0065	0.014*	0.032	0.014*	u	0.014*
COc1ccc(-c2nnc(S/C(=C/c3ccc(Cl)cc3)C(=O)O)o2)cc1	i	-3*	-3	i	11	679*	0.0082	0.0055*	0.023*	0.0077	0.016*	0.0099
O=C(Cn1nnc2ccccc21)N/N=C\c1cccs1	i	1.1	-7	i	-65	-1	x	x	x	x	x	x
CCN(c1ccc(NC(=O)COC(=O)CCc2cc(OC)c(OC)c(OC)c2)cc1)C(C)C	i	0.084	-11	i	6	x	x	x	x	x	x	x
CS(=O)(=O)c1cnc(-c2ccccc2)nc1-c1ccccc1Cl	i	-0.42	-12	i	9	9	x	x	x	x	x	x
Cc1ccc(Sc2oc(/C=N/n3cnnc3)cc2Br)cc1	i	-0.72	-3	i	17	-16	x	x	x	x	x	x
COc1ccc(-c2nn(-c3ccccc3)cc2C(=O)NCCCn2ccnc2)cc1	i	-1.1	-2	i	27	-5	x	x	x	x	x	x
O=S(=O)(Nc1ccc(-c2csc(-c3ccccc3)n2)cc1)c1ccc(F)cc1	i	x	-7	i	12	31	x	x	x	x	x	x
CN1C(C(=O)NCc2cccc(Br)c2)CC2Cn3c(nc4cc(Cl)c(Cl)cc43)C21 (configuration not stated)	i	-3.4*	-14	i	15	295	0.0085	0.0061	0.033	0.0074	0.018	0.01
COc1cccc(-c2cc(C(=O)O)no2)c1	i	0.34	-9	i	5	24	x	x	x	x	x	x
COc1ccc(-c2nc(CN3CCCCC3c3nccn3C)c(C)o2)c(C)c1C (configuration not stated)	i	0.44	-5	i	-6	11	x	x	x	x	x	x
Cc1cc(NC(=O)Nc2ccccc2F)ccc1Br	i	-0.041	-11	i	20	-1	x	x	x	x	x	x
O=C(Nc1ccc([N+](=O)[O-])cc1Cl)c1cc(Cl)ccc1O	x	x	x	x	x	-17	x	x	x	x	x	x
CCOC(=O)c1cnn(-c2ncnc3sc4c(c23)CCC4)c1N	i	0.8	-10	i	4	157	x	x	x	x	x	x
SMILES	KCNQ1 block	KCC2 mod	hERG protect	KCNQ1 pot	AI-2 QS mod	SUMO Mot1 rescue	KCC2 sec1	KCC2 bumet counter	KCC2 sec2	HEK counter1	KCC2 ouabain	HEK counter2
CCOc1ccc(OCC)c(NS(=O)(=O)c2cccc3nsnc23)c1	i	18*	-14	i	-4	78	0.013*	0.073*	0.035	0.027*	0.035*	0.013*
CC(C)(C)C(=O)OCc1cn(-c2ccc(Cl)cc2)nn1	i	0.029	-4	i	-21	x	x	x	x	x	x	x
O=C(CCCN1C(=O)c2cccc3cccc(c23)C1=O)N1CCc2ccccc2C1	i	-4.1*	-11	i	36	0	0.015	u	0.024*	0.0058*	0.012*	0.0087
COc1ccc(CCn2c(O)cc3nn(-c4nc5ccccc5s4)c(=O)c-3c2C)cc1	i	3.7*	-9	i	16	-17	0.007	0.0077*	0.03	0.01*	0.021	u
O=C1NC(=S)N(c2cccc(Cl)c2)C12CCCCC2	i	4.6*	-7	i	17	-9	0.0071	0.011*	0.029	0.013*	0.02	0.012*
COc1cc2cc[n+](Cc3ccc([N+](=O)[O-])cc3)cc2cc1OC	i	x	-2	i	19	190	x	x	x	x	x	x
O=C(c1cnn2cccnc12)N1CCN(Cc2ccc3c(c2)OCO3)CC1	i	0.27	-1	i	9	226	x	x	x	x	x	x
O=C(NC(=S)Nc1ccc(Cc2ccncc2)cc1)c1ccccc1F	i	0.83	-8	i	x	45	x	x	x	x	x	x
